The text below walks through data of PubChem BioAssay AID588399 (Southern Research Specialized Biocontainment Screening …, 2011).

Records with an inconclusive call do not appear. The source made the active and inactive calls.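 The calls were made as follows: active = toxic compounds, with cells under 80% alive at a tested dose; inconclusive = one replicate called active, the other inactive; inactive = the rest.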 Where only a bound is given, the exact number is not on record here.

The first experiment has as its system Bladder 5637 cells viability, CellTiter-Glo, 72 h. Nature of the experiment: cytotoxicity in 5637 bladder cells, dose response, cytotoxicity control for bacterial capsule biogenesis inhibitors, cell-based, set 4 (AID 588399).
Settings: not given
A digest of the protocol:
(§1)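 test system = bladder carcinoma 5637 cell line | benchmarks = Hyamine toxic control, untreated cells reference | timing = 72 h compound exposure of cells | read-out basis = percent viability versus mean of untreated cell-only wells, plus CC50 | technique = CellTiter-Glo luminescence | compound = 8 concentrations, 2.3–300 µM | replication = duplicates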
Take `O=C(Nc1ccc(Cl)cc1)c1ccc2[nH]ccc2c1`: the CC50 (in general, the concentration giving 50% cytotoxicity) was 14.1 µM.
Same read-out and setting: in the case of `O=C(Nc1cccnc1)c1ccc2ncsc2c1` it was 28.3 µM.
In the case of `O=C(Nc1nc2ccc(OC(F)(F)F)cc2s1)c1ccc(Br)s1`, the CC50 was 24.6 µM.
Still for that read-out and setting: in the case of `COc1ccc2nc(NC(=O)c3ccc(Br)s3)[nH]c2c1` it was 4.43 µM.
Turning to `COc1ccc2nc(NC(=O)c3cc(Br)c(Br)s3)[nH]c2c1`, the 50% cytotoxic concentration (CC50) is less than 2.34 µM.

System in the next experiment: not listed separately
The description is as above. The following applies: Bladder 5637 cells viability, CellTiter-Glo, 72 h; at 300 µM (top of the series). A digest of the protocol:
as §1
A general note: In ATP-based viability assays light output follows the ATP content of the culture.
As for `COc1ccc(NC(=O)c2ccc3nc[nH]c3c2)cc1`, the viability (usually a read-out of living cells in per cent, often relative to untreated cells) is 104% (inactive).
Take `O=C(Nc1ccccn1)c1ccc2nc[nH]c2c1`: the viability is 94.7% (inactive).
Take `O=C(Nc1ccc(F)cc1)c1ccc2nc[nH]c2c1`: the viability is 83% (inactive).
Take `O=C(Nc1ccc(Br)cc1)c1ccc2ncsc2c1`: the viability is 142% (inactive).
Regarding `O=C(NCc1ccco1)c1ccc2nc[nH]c2c1`, the viability was 111% (inactive).
